Measured values taken from ChEMBL document CHEMBL4689842, “EUbOPEN Chemogenomics Library wave 1” (2021).

System: Fibroblast
Assay: Multiplex assay against human fibroblast
Format: toxicity, cell-based
Summary of the method: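 At seeding, live cells were stained with Hoechst33342, BioTracker Green Microtubule Cytoskeleton Dye, MitoTracker Red and Annexin V Alexa Fluor 680. After compound addition they were imaged on a CQ1 microscope at 37°C and 5% CO2, and CellPathfinder machine-learning gating sorted them into Hoechst high-intensity objects or normal cells, with normal cells further split into healthy, pyknosed or fragmented nuclei and pyknosed cells into mitotic or apoptotic. Tubulin, mitochondrial-mass and membrane-permeability phenotypes are given as per cents of cells with healthy nuclei.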

[1] = 12 h, 1 µM, compound concentration 1 uM, replicate 1
[2] = 12 h, 1 µM, compound concentration 1 uM, replicate 2
[3] = 12 h, 10 µM, compound concentration 10 uM, replicate 1
[4] = 12 h, 10 µM, compound concentration 10 uM, replicate 2
[5] = 24 h, 1 µM, compound concentration 1 uM, replicate 1
[6] = 24 h, 1 µM, compound concentration 1 uM, replicate 2
[7] = 24 h, 10 µM, compound concentration 10 uM, replicate 1
[8] = 24 h, 10 µM, compound concentration 10 uM, replicate 2
[9] = 48 h, 1 µM, compound concentration 1 uM, replicate 1
[10] = 48 h, 1 µM, compound concentration 1 uM, replicate 2
[11] = 48 h, 10 µM, compound concentration 10 uM, replicate 1
[12] = 48 h, 10 µM, compound concentration 10 uM, replicate 2

## Cc1csc2c(N[C@@H](C)CN3CCN(S(=O)(=O)c4ccc(Cl)c(Cl)c4)CC3)ncnc12
[1]
  Population Apoptotic (%): 56%
  Population Fragmented Nuclei (%): 22%
  Population Healthy Nuclei (%): 46%
  Population Hoechst High Intensity Objects (%): 5%
  Population Membrane Permeable-Phenotype (%): 33%
  Population Mitochondria Different-Phenotype (%): 21%
  Population Mitotic Cells (%): 43%
  Population Normal (%): 94%
  Population Pyknosed Nuclei (%): 31%
  Population Tubulin-Different-Phenotype (%): 87%
  Total Cell Count: 149
[2]
  Population Apoptotic (%): 16%
  Population Fragmented Nuclei (%): 5%
  Population Healthy Nuclei (%): 84%
  Population Membrane Permeable-Phenotype (%): 6%
  Population Mitochondria Different-Phenotype (%): 33%
  Population Mitotic Cells (%): 83%
  Population Normal (%): 95%
  Population Pyknosed Nuclei (%): 10%
  Population Tubulin-Different-Phenotype (%): 47%
  Total Cell Count: 48
[3]
  Population Apoptotic (%): 52%
  Population Fragmented Nuclei (%): 32%
  Population Healthy Nuclei (%): 29%
  Population Hoechst High Intensity Objects (%): 21%
  Population Membrane Permeable-Phenotype (%): 23%
  Population Mitochondria Different-Phenotype (%): 42%
  Population Mitotic Cells (%): 47%
  Population Normal (%): 78%
  Population Pyknosed Nuclei (%): 38%
  Population Tubulin-Different-Phenotype (%): 92%
  Total Cell Count: 113
[4]
  Population Apoptotic (%): 75%
  Population Fragmented Nuclei (%): 12%
  Population Healthy Nuclei (%): 67%
  Population Hoechst High Intensity Objects (%): 4%
  Population Membrane Permeable-Phenotype (%): 56%
  Population Mitochondria Different-Phenotype (%): 98%
  Population Mitotic Cells (%): 25%
  Population Normal (%): 95%
  Population Pyknosed Nuclei (%): 19%
  Population Tubulin-Different-Phenotype (%): 98%
  Total Cell Count: 60
[5]
  Population Apoptotic (%): 59%
  Population Fragmented Nuclei (%): 26%
  Population Healthy Nuclei (%): 44%
  Population Hoechst High Intensity Objects (%): 8%
  Population Membrane Permeable-Phenotype (%): 19%
  Population Mitochondria Different-Phenotype (%): 33%
  Population Mitotic Cells (%): 40%
  Population Normal (%): 91%
  Population Pyknosed Nuclei (%): 29%
  Population Tubulin-Different-Phenotype (%): 90%
  Total Cell Count: 156
[6]
  Population Apoptotic (%): 60%
  Population Fragmented Nuclei (%): 11%
  Population Healthy Nuclei (%): 73%
  Population Hoechst High Intensity Objects (%): 4%
  Population Membrane Permeable-Phenotype (%): 11%
  Population Mitochondria Different-Phenotype (%): 25%
  Population Normal (%): 95%
  Population Pyknosed Nuclei (%): 14%
  Population Tubulin-Different-Phenotype (%): 23%
  Total Cell Count: 64
[7]
  Population Apoptotic (%): 67%
  Population Fragmented Nuclei (%): 36%
  Population Healthy Nuclei (%): 24%
  Population Hoechst High Intensity Objects (%): 23%
  Population Membrane Permeable-Phenotype (%): 19%
  Population Mitochondria Different-Phenotype (%): 71%
  Population Mitotic Cells (%): 32%
  Population Normal (%): 76%
  Population Pyknosed Nuclei (%): 39%
  Population Tubulin-Different-Phenotype (%): 80%
  Total Cell Count: 113
[8]
  Population Apoptotic (%): 80%
  Population Fragmented Nuclei (%): 15%
  Population Healthy Nuclei (%): 57%
  Population Hoechst High Intensity Objects (%): 4%
  Population Membrane Permeable-Phenotype (%): 80%
  Population Mitochondria Different-Phenotype (%): 97%
  Population Mitotic Cells (%): 19%
  Population Normal (%): 95%
  Population Pyknosed Nuclei (%): 26%
  Population Tubulin-Different-Phenotype (%): 97%
  Total Cell Count: 72
[9]
  Population Apoptotic (%): 67%
  Population Fragmented Nuclei (%): 22%
  Population Healthy Nuclei (%): 53%
  Population Hoechst High Intensity Objects (%): 9%
  Population Membrane Permeable-Phenotype (%): 33%
  Population Mitochondria Different-Phenotype (%): 17%
  Population Mitotic Cells (%): 32%
  Population Normal (%): 90%
  Population Pyknosed Nuclei (%): 24%
  Population Tubulin-Different-Phenotype (%): 96%
  Total Cell Count: 155
[10]
  Population Apoptotic (%): 100%
  Population Fragmented Nuclei (%): 31%
  Population Healthy Nuclei (%): 67%
  Population Hoechst High Intensity Objects (%): 8%
  Population Membrane Permeable-Phenotype (%): 9%
  Population Mitochondria Different-Phenotype (%): 7%
  Population Mitotic Cells (%): 0%
  Population Normal (%): 91%
  Population Pyknosed Nuclei (%): 0%
  Population Tubulin-Different-Phenotype (%): 93%
  Total Cell Count: 123
[11]
  Population Apoptotic (%): 100%
  Population Fragmented Nuclei (%): 33%
  Population Healthy Nuclei (%): 37%
  Population Hoechst High Intensity Objects (%): 40%
  Population Membrane Permeable-Phenotype (%): 21%
  Population Mitochondria Different-Phenotype (%): 56%
  Population Mitotic Cells (%): 0%
  Population Normal (%): 59%
  Population Pyknosed Nuclei (%): 29%
  Population Tubulin-Different-Phenotype (%): 82%
  Total Cell Count: 104
[12]
  Population Apoptotic (%): 57%
  Population Fragmented Nuclei (%): 44%
  Population Healthy Nuclei (%): 47%
  Population Hoechst High Intensity Objects (%): 25%
  Population Membrane Permeable-Phenotype (%): 2%
  Population Mitochondria Different-Phenotype (%): 79%
  Population Mitotic Cells (%): 42%
  Population Normal (%): 75%
  Population Pyknosed Nuclei (%): 7%
  Population Tubulin-Different-Phenotype (%): 95%
  Total Cell Count: 120
